From ChEMBL document CHEMBL1132984 (J Med Chem, 2000)

species on record: Rattus norvegicus; test: In vitro inhibitory concentration that relaxes KCL induced contraction in rat detrusor strips by 50%; format: functional; conditions: not given
Summary of the method: (§1)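 Female Sprague-Dawley rat (250-350 g) detrusor strips, 4-5 mm by 10 mm, pretensioned 0.25-0.5 g in a tissue bath and contracted with an additional 15 mM KCl. Compounds added as cumulative concentrations to steady state. Contractility measured as 5 min area under the contraction curve per concentration; IC50 is the concentration relaxing KCl-induced contraction by 50%. Glyburide added at end.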

Structure (SMILES)	IC50 [µM]
C[C@@H](/N=c1\c(O)c(O)\c1=N/c1ccc(C#N)cc1)C(C)(C)C (stereo in doubt; 42)	0.37
C[C@@H](/N=c1\c(O)c(O)\c1=N/c1ccc(C#N)cc1)C(C)(C)C (stereo in doubt; 43)	24.3
N#Cc1ccc(Nc2c(NC3CC4CCC3C4)c(=O)c2=O)cc1 (stereo in doubt; 57)	3.35
N#Cc1ccc(Nc2c(NC3CC4CCC3C4)c(=O)c2=O)cc1 (stereo in doubt; 58)	> 30

same assay, conditions: Rattus norvegicus

Structure (SMILES)	IC50 [µM]
CC(/N=c1\c(O)c(O)\c1=N/c1cccc2cccnc12)C(C)(C)C (stereo not given)	8.1
CC(/N=c1\c(O)c(O)\c1=N/c1ccncc1)C(C)(C)C (stereo not given)	1.36
CC(C)C(C)/N=c1\c(O)c(O)\c1=N/c1ccc(C#N)cc1 (stereo not given)	1.9
CC(/N=c1\c(O)c(O)\c1=N/c1ccccc1C#N)C(C)(C)C (stereo not given)	> 30
CC(/N=c1\c(O)c(O)\c1=N/c1ccc(S(C)(=O)=O)cc1)C(C)(C)C (stereo not given)	> 30
CSc1ccc(Nc2c(NC(C)C(C)(C)C)c(=O)c2=O)cc1 (stereo not given)	> 30
CC(C)(/N=c1\c(O)c(O)\c1=N/c1ccc(C#N)cc1)c1ccccc1	> 30
CC(/N=c1\c(O)c(O)\c1=N/c1ccc(-n2ccnc2)cc1)C(C)(C)C (stereo not given)	> 30
CCC(C)(C)/N=c1\c(O)c(O)\c1=N/c1ccc(C#N)cc1	> 30
CC(/N=c1\c(O)c(O)\c1=N/c1ccc(CC#N)cc1)C(C)(C)C (stereo not given)	0.34
CC(/N=c1\c(O)c(O)\c1=N/c1ccccc1)C(C)(C)C (stereo not given)	5.4
C[C@@H](/N=c1\c(O)c(O)\c1=N/c1ccc(C#N)cc1Cl)C(C)(C)C	0.041
COc1ccc(Nc2c(NC(C)C(C)(C)C)c(=O)c2=O)cc1 (stereo not given)	2.4
Cc1cc(/N=c2\c(O)c(O)\c2=N/[C@H](C)C(C)(C)C)ccc1C#N	0.63
CC(/N=c1\c(O)c(O)\c1=N/c1ccc(C#N)cc1)c1ccc(OC(F)(F)F)cc1 (stereo not given)	> 30
C[C@@H](/N=c1\c(O)c(O)\c1=N/c1ccc2c[nH]nc2c1)C(C)(C)C	4.6
CC(C)(C)/N=c1\c(O)c(O)\c1=N/c1ccc2ncccc2c1	> 30
N#Cc1ccc(Nc2c(NC3CCCCC3)c(=O)c2=O)cc1	> 30
CC(/N=c1\c(O)c(O)\c1=N/c1cnc2ccccc2c1)C(C)(C)C (stereo not given)	> 30
CC(/N=c1\c(O)c(O)\c1=N/c1ccc(S(N)(=O)=O)cc1)C(C)(C)C (stereo not given)	> 30
CCC(C)/N=c1\c(O)c(O)\c1=N/c1ccc(C#N)cc1 (stereo not given)	2.1
COC(=O)c1ccc(Nc2c(NC(C)C(C)(C)C)c(=O)c2=O)cc1 (stereo not given)	> 30
CC(C)(C)/N=c1\c(O)c(O)\c1=N/c1cccnc1Cl	1.77
C[C@@H](/N=c1\c(O)c(O)\c1=N/c1cccnc1)C(C)(C)C	1.9

Structure (SMILES)	IC50 [µM]
C[C@@H](/N=c1\c(O)c(O)\c1=N/c1ccncc1)C(C)(C)C	1.68
CC(C)(C)/N=c1\c(O)c(O)\c1=N/c1cccnc1	2.8
CC(C)/N=c1\c(O)c(O)\c1=N/c1ccc(C#N)cc1	13.7
CC(/N=c1\c(O)c(O)\c1=N/c1ccc(C(F)(F)F)cc1)C(C)(C)C (stereo not given)	> 30
C[C@@H](/N=c1\c(O)c(O)\c1=N/c1ccc2[nH]ncc2c1)C(C)(C)C	0.74
CC(C)(C)/N=c1\c(O)c(O)\c1=N/c1cnc2ccccc2c1	> 30
COc1cc(/N=c2\c(O)c(O)\c2=N/C(C)C(C)(C)C)c2ncccc2c1 (stereo not given)	> 30
N#Cc1ccc(Nc2c(NC(c3ccccc3)C(F)(F)F)c(=O)c2=O)cc1 (stereo not given)	4
CC(/N=C(\NC#N)Nc1ccc(C#N)cc1)C(C)(C)C (stereo not given)	0.19
N#Cc1ccc(Nc2c(NCc3ccccc3)c(=O)c2=O)cc1	> 30
CC(C)(C)/N=c1\c(O)c(O)\c1=N/c1cccc2cnccc12	1.84
N#Cc1ccc(/N=c2\c(O)c(O)\c2=N/C(CO)c2ccccc2)cc1 (stereo not given)	14.3
CC(/N=c1\c(O)c(O)\c1=N/c1ccc(-c2ccccc2)cc1)C(C)(C)C (stereo not given)	> 30
CCc1cc(Nc2c(N[C@H](C)C(C)(C)C)c(=O)c2=O)ccc1C#N	17.6
C[C@@H](/N=c1\c(O)c(O)\c1=N/c1ccc(C#N)cc1O)C(C)(C)C	6.05
CC(=O)c1ccc(/N=c2\c(O)c(O)\c2=N/C(C)C(C)(C)C)cc1 (stereo not given)	21.2
CC(/N=c1\c(O)c(O)\c1=N/c1ccc(C#N)cc1)C(C)(C)C (stereo not given)	0.52
CCCCCCC/N=c1\c(O)c(O)\c1=N/c1ccc(C#N)cc1	> 30
Nc1c(Nc2cccnc2)c(=O)c1=O	> 30
C[C@@H](/N=c1\c(O)c(O)\c1=N/c1ccc(C#N)c(Cl)c1)C(C)(C)C	4.3
CC(/N=c1\c(O)c(O)\c1=N/c1ccc(OC(F)(F)F)cc1)C(C)(C)C (stereo not given)	> 30
CCCc1cc(C#N)ccc1/N=c1\c(O)c(O)\c1=N/[C@H](C)C(C)(C)C	23.1
CC(/N=c1\c(O)c(O)\c1=N/c1cccnc1)C(C)(C)C (stereo not given)	1.95
CCc1cc(C#N)ccc1Nc1c(N[C@H](C)C(C)(C)C)c(=O)c1=O	0.09

Structure (SMILES)	IC50 [µM]
CC[C@@H](/N=c1\c(O)c(O)\c1=N/c1ccc(C#N)cc1)c1ccccc1	22.5
C[C@@H](/N=c1\c(O)c(O)\c1=N/c1ccc(C#N)cc1)C1CCCCC1	2.6
C[C@@H](/N=c1\c(O)c(O)\c1=N/c1ccc(C#N)cc1)c1ccccc1	0.056
C[C@H](/N=c1\c(O)c(O)\c1=N/c1ccc(C#N)cc1)c1ccccc1	> 30
CC[C@H](/N=c1\c(O)c(O)\c1=N/c1ccc(C#N)cc1)c1ccccc1	> 30
C[C@H](/N=c1\c(O)c(O)\c1=N/c1ccc(C#N)cc1)C1CCCCC1	> 30
Cc1cc(C#N)ccc1/N=c1\c(O)c(O)\c1=N/[C@H](C)C(C)(C)C	1.08
C[C@@H](/N=c1\c(O)c(O)\c1=N/c1ccc(C#N)cc1C(=O)c1ccccc1)C(C)(C)C	4.78
C[C@@H](/N=c1\c(O)c(O)\c1=N/c1ccc(C#N)c2c1CCCC2)C(C)(C)C	0.67
COc1cc(C#N)ccc1/N=c1\c(O)c(O)\c1=N/[C@H](C)C(C)(C)C	0.29
COc1ncccc1/N=c1\c(O)c(O)\c1=N/C(C)(C)C	2.56
CC(/N=c1\c(O)c(O)\c1=N/c1cncc(Br)c1)C(C)(C)C (stereo not given)	11.7
C[C@@H](/N=c1\c(O)c(O)\c1=N/c1ccc(C#N)cc1Br)C(C)(C)C	0.075
Cc1ccc(C(C)/N=c2\c(O)c(O)\c2=N/c2ccc(C#N)cc2)cc1 (stereo not given)	> 30
CC(/N=c1\c(O)c(O)\c1=N/c1ccc(Br)cc1)C(C)(C)C (stereo not given)	1.26
CC(C)(C)/N=c1\c(O)c(O)\c1=N/c1ccc(C#N)cc1	0.56
CC(/N=c1\c(O)c(O)\c1=N/c1cccnc1O)C(C)(C)C (stereo not given)	> 30
CC(/N=c1\c(O)c(O)\c1=N/c1cccc(C#N)c1)C(C)(C)C (stereo not given)	3.05
C/N=c1\c(O)c(O)\c1=N/c1ccc(C#N)cc1	> 30
CC(C)(C)C/N=c1\c(O)c(O)\c1=N/c1ccc(C#N)cc1	> 30
CCC(CC)/N=c1\c(O)c(O)\c1=N/c1ccc(C#N)cc1	3.34
N#Cc1ccc(Nc2c(NC3CCCC3)c(=O)c2=O)cc1	11.5
CC(N/C(=N\C#N)Nc1ccncc1)C(C)(C)C (single isomer, unassigned; (+)) [PINACIDIL ANHYDROUS]	0.63
C[C@](O)(C(=O)Nc1ccc(C(=O)c2ccccc2)cc1)C(F)(F)F [ZD-6169]	0.93

system: Rattus norvegicus; test: Effective dose in vivo for reduction in the frequency of spontaneous bladder contractions in the rat oral administration; format: functional; conditions: not given

Structure (SMILES)	ED50 [mg/kg]
CCc1cc(C#N)ccc1Nc1c(N[C@H](C)C(C)(C)C)c(=O)c1=O	0.13
CC1(C)Oc2ccc(OC(F)(F)F)cc2[C@@H](N2Cc3ccccc3C2=O)[C@@H]1O	0.3
C[C@](O)(C(=O)Nc1ccc(C(=O)c2ccccc2)cc1)C(F)(F)F [ZD-6169]	2.4

system: Rattus norvegicus; test: compound was evaluated in vivo for maximum % change in MAP in normotensive rat model after oral administration of a dose of 10 mg/kg; format: functional; conditions: not given
Summary of the method: (§2)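 Normotensive rats given test compound orally in a separate group from the efficacy animals. Mean arterial pressure and heart rate recorded after dosing, with maximum % change in MAP from initial values reported. ED20 is the oral dose causing a 20% drop in MAP.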

Structure (SMILES)	Change [%]
CC(/N=C(\NC#N)Nc1ccc(C#N)cc1)C(C)(C)C (stereo not given)	-19

system: Rattus norvegicus; test: Effective dose in vivo for reduction in MAP in normotensive rat model after oral administration; format: functional; conditions: not given; summary of the method: as §2

Structure (SMILES)	ED20 [mg/kg]
CCc1cc(C#N)ccc1Nc1c(N[C@H](C)C(C)(C)C)c(=O)c1=O	2.3
CC1(C)Oc2ccc(OC(F)(F)F)cc2[C@@H](N2Cc3ccccc3C2=O)[C@@H]1O	0.2
C[C@](O)(C(=O)Nc1ccc(C(=O)c2ccccc2)cc1)C(F)(F)F [ZD-6169]	6.96

species on record: Rattus norvegicus; test: In vitro inhibitory concentration that relaxes KCL induced contraction in rat detrusor strips by 50%; contracted; format: functional; conditions: not given; summary of the method: as §1

Structure (SMILES)	IC50
N#Cc1ccc(Nc2c(NC3CCCCCC3)c(=O)c2=O)cc1	contracted
CC(/N=c1\c(O)c(O)\c1=N/c1ccccn1)C(C)(C)C (stereo not given)	contracted
COc1ccc(C(C)/N=c2\c(O)c(O)\c2=N/c2ccc(C#N)cc2)cc1 (stereo not given)	contracted

system: not listed separately; test: Selectivity ratio of MAP ED20/bladder ED50; format: functional; conditions: not given
Summary of the method: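 Ratio of the oral ED20 for a 20% MAP drop in normotensive rats to the oral ED50 for a 50% reduction in spontaneous bladder contraction frequency in the urethral-obstructed rat instability model.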

Structure (SMILES)	Ratio
CCc1cc(C#N)ccc1Nc1c(N[C@H](C)C(C)(C)C)c(=O)c1=O	17.7
CC1(C)Oc2ccc(OC(F)(F)F)cc2[C@@H](N2Cc3ccccc3C2=O)[C@@H]1O	0.7
C[C@](O)(C(=O)Nc1ccc(C(=O)c2ccccc2)cc1)C(F)(F)F [ZD-6169]	2.9

species on record: Rattus norvegicus; test: In vitro inhibitory concentration that relaxes KCL induced contraction in rat detrusor strips by 50%; NE=no effect; format: functional; conditions: not given; summary of the method: as §1

Structure (SMILES)	IC50
CC(/N=c1\c(O)c(O)\c1=N/c1ccc(C#N)cc1)c1ccc(F)cc1 (stereo not given)	Not Active
CC(/N=c1\c(O)c(O)\c1=N/c1ccc(C#N)cc1)c1ccc([N+](=O)[O-])cc1 (stereo not given)	Not Active
C[C@@H](/N=c1\c(O)c(O)\c1=N/c1ccc(C#N)c(O)c1)C(C)(C)C	Not Active

system: Rattus norvegicus; test: Compound was evaluated in vivo for the % change in the frequency of spontaneous bladder contractions in the rat after oral administration of a dose of 10 mg/kg; format: functional; conditions: not given

Structure (SMILES)	Change [%]
CC(/N=C(\NC#N)Nc1ccc(C#N)cc1)C(C)(C)C (stereo not given)	-27
CC(/N=c1\c(O)c(O)\c1=N/c1ccc(C#N)cc1)C(C)(C)C (stereo not given)	-83

system: Rattus norvegicus; test: compound was evaluated in vivo for maximum % change in MAP in normotensive rat model after oral administration of a dose of 30 mg/kg; format: functional; conditions: not given; summary of the method: as §2

Structure (SMILES)	Change [%]
CC(/N=c1\c(O)c(O)\c1=N/c1ccc(C#N)cc1)C(C)(C)C (stereo not given)	8
